According to ChEMBL document CHEMBL1806443, “Novel imidazo[4,5-b]pyridine and triaza-benzo[c]fluorene derivatives: synthesis, antiproliferative activity and DNA binding studies” (Eur J Med Chem, 2011):
Active and inactive are the calls of the source. The calls are words filed in the database; no cut-off is given here.

Assays:
MIA PaCa-2 [1] = experiment: Cell cycle arrest in human MIAPaCa2 cells assessed as accumulation at G2/M phase at 5 uM after 48 hrs by propidium iodide staining based flow cytometeric analysis (reference value: 14.3 +/- 1.8%); format: functional
Nucleic Acid [2] = experiment: Binding affinity to calf thymus DNA assessed as hypochromic changes at 347 nm wavelength by UV-Vis spectrophotometric titrations; format: nucleic-acid assay; details: Bos taurus
In short: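 UV/Vis titration: aliquots of ct-DNA (concentration as phosphate) added to compound solution in sodium cacodylate buffer pH 7.0, I = 0.05 mol dm^-3, 1 cm quartz cuvettes. Hypochromism followed at band maxima. Compound absorbance linear up to 2.0 × 10^-5 mol dm^-3. Binding data fitted by the Scatchard equation.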

Nucleic Acid [3] = experiment: Binding affinity to calf thymus DNA assessed as change in melting temperature at compound to polynucleotide ratio of 0.3 by UV-VIS spectroscopic analysis; format: nucleic-acid assay; details: Bos taurus
In short: (§1)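 ct-DNA alone or with compound at set r = [compound]/[polynucleotide], in cacodylate buffer pH 7.0, I = 0.05 mol dm^-3. Absorbance at 260 nm followed against temperature, ligand absorbance subtracted, curves normalized. Tm is the transition midpoint, from the first-derivative maximum or by tangent method. ΔTm = Tm(complex) − Tm(free DNA), mean of ≥2 runs, error ±0.5 °C.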

MCF7 = experiment: Antiproliferative activity against human MCF7 cells after 72 hrs by MTT assay; format: functional, cell-based; details: Homo sapiens, MCF7, 72 h
In short: (§2)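 Monolayer cells in DMEM with 10% FBS, 2 mM L-glutamine, penicillin and streptomycin at 37 °C, 5% CO2. Seeded at 3000-6000 cells/well by doubling time on day 0. Five 10-fold dilutions (0.01–100 µM) were added and incubated 72 h. MTT read-out, converted to percentage growth. IC50 by linear regression between bracketing concentrations. Quadruplicate points, three independent experiments, ANOVA/Tukey p<0.05.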

MIA PaCa-2 [4] = experiment: Cell cycle arrest in human MIAPaCa2 cells assessed as accumulation at G2/M phase at 1 uM after 48 hrs by propidium iodide staining based flow cytometeric analysis (reference value: 14.3 +/- 1.8%); format: functional
MIA PaCa-2 [5] = experiment: Cell cycle arrest in human MIAPaCa2 cells assessed as accumulation at S phase at 5 uM after 24 hrs by propidium iodide staining based flow cytometeric analysis (reference value: 29.2 +/- 4.2%); format: functional
Nucleic Acid [6] = experiment: Binding affinity to calf thymus DNA assessed as UV/Vis spectral change at compound to DNA ratio of 0.44 by UV/Vis titrations; details: Bos taurus
MIA PaCa-2 [7] = experiment: Induction of apoptosis in human MIAPaCa2 cells assessed as morphological change after 24 to 48 hrs by microscopic analysis; format: functional, cell-based
In short: (§3)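 Cells were seeded at 3 × 10^4 per well and exposed 24 h later to 1, 5 or 10 µM for 24 and 48 h. Apoptotic morphology (cell shrinkage, chromatin condensation) was scored by inverted light microscopy at 200× magnification.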

MIA PaCa-2 [8] = experiment: Cell cycle arrest in human MIAPaCa2 cells assessed as accumulation at G1 phase at 1 uM after 48 hrs by propidium iodide staining based flow cytometeric analysis (reference value: 65.2 +/- 1.9%); format: functional
SW-620 [9] = experiment: Cell cycle arrest in human SW620 cells assessed as accumulation at S phase at 1 uM after 48 hrs by propidium iodide staining based flow cytometeric analysis (reference value: 31.9 +/- 1%); format: functional
Nucleic Acid [10] = experiment: Binding affinity to calf thymus DNA assessed as change in melting temperature at compound to polynucleotide ratio of 0.2 by UV-VIS spectroscopic analysis; format: nucleic-acid assay; details: Bos taurus; in short: as §1
SW-620 [11] = experiment: Cell cycle arrest in human SW620 cells assessed as accumulation at subG1 phase at 10 uM after 48 hrs by propidium iodide staining based flow cytometeric analysis (reference value: 29.1 +/- 1.1%); format: functional
In short: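 Cells seeded at 3 × 10^4 per well and treated 24 h later with 1, 5 or 10 µM for 24 and 48 h. Adherent and floating cells were pooled, washed in PBS and fixed in 70% ethanol. They were then stained with propidium iodide 10 µg/mL plus RNase A 0.2 µg/mL. Flow cytometry counted 10000 events; each point was run in triplicate; significance was taken at p < 0.05.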

HeLa = experiment: Cytostatic activity against human HeLa cells at 1 to 10 uM after 72 hrs by MTT assay; format: functional, cell-based
In short: (§4)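 Monolayers in DMEM with 10% FBS, 2 mM L-glutamine, penicillin and streptomycin (37 °C, 5% CO2) were seeded at 3000–6000 cells/well on day 0. Five 10-fold dilutions (0.01–100 µM) were added, followed by 72-h incubation and MTT read-out. Absorbances were converted to percentage growth by the NIH formulae. Each point was run in quadruplicate in three experiments; ANOVA with Tukey test.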

SW-620 [12] = experiment: Cell cycle arrest in human SW620 cells assessed as accumulation at G1 phase at 5 uM after 48 hrs by propidium iodide staining based flow cytometeric analysis (reference value: 52.7 +/- 0.9%); format: functional
SW-620 [13] = experiment: Cell cycle arrest in human SW620 cells assessed as accumulation at G2/M phase at 1 uM after 48 hrs by propidium iodide staining based flow cytometeric analysis (reference value: 16.1 +/- 0.9%); format: functional
MIA PaCa-2 [14] = experiment: Cell cycle arrest in human MIAPaCa2 cells assessed as accumulation at subG1 phase at 10 uM after 24 hrs by propidium iodide staining based flow cytometeric analysis (reference value: 48.7 +/- 0.7%); format: functional
SW-620 [15] = experiment: Cell cycle arrest in human SW620 cells assessed as accumulation at subG1 phase at 1 uM after 24 hrs by propidium iodide staining based flow cytometeric analysis (reference value: 18 +/- 1%); format: functional
MIA PaCa-2 [16] = experiment: Induction of apoptosis in human MIAPaCa2 cells assessed as morphological change at 10 uM after 24 to 48 hrs by microscopic analysis; format: functional, cell-based; in short: as §3
SW-620 [17] = experiment: Cell cycle arrest in human SW620 cells assessed as accumulation at S phase at 10 uM after 48 hrs by propidium iodide staining based flow cytometeric analysis (reference value: 31.9 +/- 1%); format: functional
SW-620 [18] = experiment: Cell cycle arrest in human SW620 cells assessed as accumulation at G1 phase at 5 uM after 24 hrs by propidium iodide staining based flow cytometeric analysis (reference value: 29.3 +/- 1.5%); format: functional
MIA PaCa-2 [19] = experiment: Cell cycle arrest in human MIAPaCa2 cells assessed as accumulation at subG1 phase at 1 uM after 24 hrs by propidium iodide staining based flow cytometeric analysis (reference value: 48.7 +/- 0.7%); format: functional
MIA PaCa-2 [20] = experiment: Cell cycle arrest in human MIAPaCa2 cells assessed as accumulation at subG1 phase at 5 uM after 48 hrs by propidium iodide staining based flow cytometeric analysis (reference value: 46.8 +/- 0.7%); format: functional
SK-BR-3 = experiment: Antiproliferative activity against human SKBR3 cells at 0.1 to 10 uM after 72 hrs by MTT assay; format: functional, cell-based; in short: as §2
HEp-2 = experiment: Cytostatic activity against human Hep2 cells at 1 to 10 uM after 72 hrs by MTT assay; format: functional, cell-based; in short: as §4
MIA PaCa-2 [21] = experiment: Cell cycle arrest in human MIAPaCa2 cells assessed as accumulation at G2/M phase at 1 uM after 24 hrs by propidium iodide staining based flow cytometeric analysis (reference value: 19.5 +/- 3.9%); format: functional

Activity (Nucleic Acid [2]): 45% | ΔTm (Nucleic Acid [3]): 6.4 °C | IC50 (MCF7): 6.54 µM | log Ks (Nucleic Acid [6]): 5.4 | ΔTm (Nucleic Acid [10]): 5.1 °C
SMILES: Cl.c1cnc2nc3ccc4ccc(C5=NCCN5)cc4n3c2c1
Activity (MIA PaCa-2 [1]): 20.8% | Activity (MIA PaCa-2 [4]): 23% | Activity (MIA PaCa-2 [5]): 59.3% | Activity (MIA PaCa-2 [7]): Dose-dependent effect | Activity (MIA PaCa-2 [8]): 42.4% | Activity (SW-620 [9]): 45.4% | Activity (SW-620 [11]): 40.6% | Activity (HeLa): Active | Activity (SW-620 [12]): 90.9% | Activity (SW-620 [13]): 19.4% | Activity (MIA PaCa-2 [14]): 50.2% | Activity (SW-620 [15]): 14.3% | Activity (MIA PaCa-2 [16]): Active | Activity (SW-620 [17]): 41.8% | Activity (SW-620 [18]): 86.1% | Activity (MIA PaCa-2 [19]): 57.8% | Activity (MIA PaCa-2 [20]): 56.6% | Activity (SK-BR-3): Active | Activity (HEp-2): Active | Activity (MIA PaCa-2 [21]): 21.3%
